This is an account of results in ChEMBL document CHEMBL1132578, “New peptidic cysteine protease inhibitors derived from the electrophilic alpha-amino acid aziridine-2,3-dicarboxylic acid” (J Med Chem, 1999).

Assay [1] has as its target calpain I. Nature of the assay: Inhibition constant for the non time dependent inhibition of calpain I.
The target of assay [2] is T1, Papain (Carica papaya) (UniProt P00784).
T1 sequence (whole entry): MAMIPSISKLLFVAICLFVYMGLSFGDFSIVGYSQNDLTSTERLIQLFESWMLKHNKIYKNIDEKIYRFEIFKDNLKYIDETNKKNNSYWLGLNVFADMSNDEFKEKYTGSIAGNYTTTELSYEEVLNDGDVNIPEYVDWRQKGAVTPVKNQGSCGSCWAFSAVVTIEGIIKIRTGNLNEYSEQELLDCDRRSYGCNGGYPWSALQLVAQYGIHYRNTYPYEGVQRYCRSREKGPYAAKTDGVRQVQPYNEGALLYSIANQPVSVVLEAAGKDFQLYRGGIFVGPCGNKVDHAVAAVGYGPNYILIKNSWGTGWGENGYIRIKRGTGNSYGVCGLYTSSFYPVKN
Nature of the assay: Second-order rate constants for the inactivation of papain (vacuolar plant enzyme). Summed up:
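Papain with L-BAPA (405 nm) in 50 mM phosphate pH 6.5, 5 mM EDTA, 5 mM cysteine, or with Z-Phe-Arg-AMC in phosphate pH 6.5 with DTT, EDTA, Brij 35; 25 °C. kobs at 3–7 inhibitor concentrations, continuous or dilution assay; k2nd = ki/Ki, or from linear kobs vs [I] when unsaturated; substrate-corrected (Km 2.5 mM L-BAPA, 0.09 mM Z-Phe-Arg-AMC).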

Assay [3] addresses T2, Pro-cathepsin H (Homo sapiens, UniProt P09668).
T2 sequence (P09668 whole entry): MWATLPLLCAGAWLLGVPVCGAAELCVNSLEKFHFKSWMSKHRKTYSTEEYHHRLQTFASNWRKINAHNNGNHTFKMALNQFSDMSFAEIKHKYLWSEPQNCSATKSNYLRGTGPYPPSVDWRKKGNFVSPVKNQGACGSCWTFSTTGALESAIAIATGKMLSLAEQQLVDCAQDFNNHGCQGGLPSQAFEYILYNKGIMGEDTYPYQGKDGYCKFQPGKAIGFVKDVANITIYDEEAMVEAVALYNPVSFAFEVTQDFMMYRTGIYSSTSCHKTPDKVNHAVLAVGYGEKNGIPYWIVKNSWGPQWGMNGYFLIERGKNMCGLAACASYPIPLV
Kind of assay: Inhibition constant for the non time dependent inhibition of Cathepsin H; no inhibition.

Assay [4] has as its target Cathepsin B (Bos taurus) (UniProt P07688). Kind of assay: Evaluated for second-order rate constants for the inactivation of mammalian lysosomal cathepsin B.
For assay [5], the target named is Procathepsin L (Homo sapiens) (UniProt P07711). Nature of the assay: Evaluated for second-order rate constants for the inactivation of mammalian lysosomal cathepsin L.
Chain of Procathepsin L (Homo sapiens) (P07711 114-333 limits assumed): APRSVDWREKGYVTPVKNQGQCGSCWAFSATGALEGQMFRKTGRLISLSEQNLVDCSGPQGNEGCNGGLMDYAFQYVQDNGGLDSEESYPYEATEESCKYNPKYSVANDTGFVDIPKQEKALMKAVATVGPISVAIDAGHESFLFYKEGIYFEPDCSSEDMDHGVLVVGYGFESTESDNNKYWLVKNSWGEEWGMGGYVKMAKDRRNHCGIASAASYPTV
Assay [6] concerns the target T1, Papain (Carica papaya). Kind of assay: Percent inhibition of papain by the compound at pH 8.0. The settings on record: concentration not given here. Summed up:
(§1)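 Papain (0.5 mg/mL) with 1.49 mM L-BAPA, with or without 17 µM inhibitor for 30 min, at pH 5.2–8.0 (citrate pH 4–6, phosphate pH 6–8), 25 °C; nitroanilide release read at 405 nm. Activities are means of five assays; percent inhibition compares inhibited and uninhibited activity.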

The target in assay [7] is T1, Papain (Carica papaya). Nature of the assay: pH dependency of inhibition of papain without the compound at pH 5.2 mean values from five assays. In outline:
as §1

Assay [8] deals with T1, Papain (Carica papaya). Nature of the assay: pH dependency of inhibition of papain with the compound at pH 6.0 [I] = 17 uM, incubation time = 30 minutes, [S] = 1.49 mM L-BAPA, [E] = 0.5 mg m/L. Summed up:
as §1

Assay [9] deals with T1, Papain (Carica papaya). Nature of the assay: pH dependency of inhibition of papain without the compound at pH 7.0 mean values from five assays. Summed up:
as §1

Assay [10] has as its target T1, Papain (Carica papaya). Nature of the assay: pH dependency of inhibition of papain without the compound at pH 8.0 mean values from five assays. In outline: as §1
In assay [11] the target is T3, Calpain-1 catalytic subunit (Homo sapiens, UniProt P07384).
T3 sequence (P07384 whole entry): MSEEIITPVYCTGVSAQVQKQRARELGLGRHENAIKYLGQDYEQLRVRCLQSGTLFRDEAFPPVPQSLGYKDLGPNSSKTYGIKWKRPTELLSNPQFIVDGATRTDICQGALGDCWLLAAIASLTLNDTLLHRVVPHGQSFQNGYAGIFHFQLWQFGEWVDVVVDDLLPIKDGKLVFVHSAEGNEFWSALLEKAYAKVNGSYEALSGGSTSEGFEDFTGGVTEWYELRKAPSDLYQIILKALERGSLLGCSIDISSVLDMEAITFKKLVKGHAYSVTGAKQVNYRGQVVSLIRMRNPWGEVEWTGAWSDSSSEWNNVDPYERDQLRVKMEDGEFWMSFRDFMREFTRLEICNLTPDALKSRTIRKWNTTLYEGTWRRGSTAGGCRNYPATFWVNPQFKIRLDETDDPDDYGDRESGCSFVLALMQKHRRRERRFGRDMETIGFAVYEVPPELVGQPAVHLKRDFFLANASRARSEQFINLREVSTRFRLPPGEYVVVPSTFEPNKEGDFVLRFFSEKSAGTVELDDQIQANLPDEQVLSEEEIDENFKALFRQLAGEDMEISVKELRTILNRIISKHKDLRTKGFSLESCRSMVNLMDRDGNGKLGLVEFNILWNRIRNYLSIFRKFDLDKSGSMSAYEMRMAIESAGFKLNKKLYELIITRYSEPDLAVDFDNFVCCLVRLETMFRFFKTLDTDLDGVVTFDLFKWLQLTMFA
Nature of the assay: Compound was evaluated for inhibition constant for the non-time dependent inhibition of Calpain 1; no inhibition. Set-up: species or system Sus scrofa.

Assay [12] has as its target T1, Papain (Carica papaya). Kind of assay: pH dependency of inhibition of papain without the compound at pH 6.0 mean values from five assays. Summed up:
as §1

In assay [13] the target is T1, Papain (Carica papaya). Nature of the assay: pH dependency of inhibition of papain with the compound at pH 6.5 [I] = 17 uM, incubation time = 30 minutes, [S] = 1.49 mM L-BAPA, [E] = 0.5 mg m/L. Summed up:
as §1

Assay [14] deals with T1, Papain (Carica papaya).
Assay [15] concerns the target T1, Papain (Carica papaya). Kind of assay: Percent inhibition of papain by the compound at pH 6.5. The settings on record: concentration not given here. In outline: as §1
The target of assay [16] is T1, Papain (Carica papaya). Kind of assay: Percent inhibition of papain by the compound at pH 7.0. The settings on record: concentration not given here. In outline:
as §1

Assay [17] deals with T1, Papain (Carica papaya). This is another data set of the same source.
For assay [18], the target named is T1, Papain (Carica papaya). Nature of the assay: pH dependency of inhibition of papain with the compound at pH 5.2 [I] = 17 uM, incubation time = 30 minutes, [S] = 1.49 mM L-BAPA, [E] = 0.5 mg m/L. In outline: as §1
The target of assay [19] is Procathepsin L (Homo sapiens) (UniProt P07711). The settings on record: Paramecium tetraurelia.
Assay [20] concerns the target T2, Pro-cathepsin H. Kind of assay: Compound was evaluated for inhibition constant for the non-time dependent inhibition of Cathepsin H.
The target of assay [21] is T1, Papain (Carica papaya). Kind of assay: Percent inhibition of papain by the compound at pH 5.2. The settings on record: concentration not given here. In outline:
as §1

Assay [22] has as its target T1, Papain (Carica papaya). Nature of the assay: Percent inhibition of papain by the compound at pH 6.0. The settings on record: concentration not given here. Summed up: as §1
Assay [23] has as its target T1, Papain (Carica papaya). This is another data set of the same source.
The target of assay [24] is T1, Papain (Carica papaya). The source holds these as a separate data set.
For assay [25], the target named is T1, Papain (Carica papaya). Nature of the assay: pH dependency of inhibition of papain with the compound at pH 8.0 [I] = 17 uM, incubation time = 30 minutes, [S] = 1.49 mM L-BAPA, [E] = 0.5 mg m/L. Summed up: as §1
For assay [26], the target named is T1, Papain (Carica papaya). Kind of assay: pH dependency of inhibition of papain without the compound at pH 6.5 mean values from five assays. Summed up: as §1
For assay [27], the target named is T1, Papain (Carica papaya). Nature of the assay: pH dependency of inhibition of papain with the compound at pH 7.0 [I] = 17 uM, incubation time = 30 minutes, [S] = 1.49 mM L-BAPA, [E] = 0.5 mg m/L. In outline: as §1
In assay [28] the target is Cathepsin B (Bos taurus) (UniProt P07688).

With `CCOC(=O)[C@@H]1[C@@H](C(=O)OCC)N1C(=O)[C@H](C)NC(=O)OCc1ccccc1`, the Ki in assay [1] was 160 µM; in assay [3] it was “Not Active”. For the same compound, the values for the ki/Ki in [2], in assay [4] and in assay [5] were 1.22 M⁻¹ s⁻¹, 1.12 M⁻¹ s⁻¹ and 5.08 M⁻¹ s⁻¹, respectively.
Turning to `CCOC(=O)[C@@H]1[C@@H](C(=O)OCC)N1C(=O)[C@H](Cc1ccccc1)NC(=O)OC(C)(C)C`, the inhibition in assay [6] was found to be 89.7%; in assay [15], 86.7%; in [16] it was 89.8%; in assay [21] it was 71.6%; in assay [22], 81.1%. For the same compound, the Activity in assay [7] was determined as 6.54 mU/mL; in assay [8], 1.38 mU/mL; in [9], 7.33 mU/mL; in [10] it was 7.31 mU/mL; in assay [12] it was 7.33 mU/mL; in [13], 0.98 mU/mL. Besides, the Activity was 1.86 mU/mL in assay [18], 0.75 mU/mL in assay [25], 7.38 mU/mL in assay [26] and 0.75 mU/mL in assay [27]. Besides, the values for the Ki result in [11] and in assay [20] were “Not Active” and 210 µM, respectively. For the same compound, the ki/Ki in [14] is 6.83 M⁻¹ s⁻¹; in assay [17], 6.8 M⁻¹ s⁻¹; in [19] it was 1.08 M⁻¹ s⁻¹; in assay [23], 7.07 M⁻¹ s⁻¹; in assay [24] it was 1.2 M⁻¹ s⁻¹; in [28], 2.08 M⁻¹ s⁻¹.

Broadly, the inhibition is the percentage by which the read-out fell short of the control. Low values mean a response near the control, high ones a response far below the control.
